# Measured values taken from ChEMBL document CHEMBL2311525, “Design, synthesis, and pharmacological properties of new heteroarylpyridine/heteroarylpyrimidine derivatives as CB(2) cannabinoid receptor partial agonists” (J Med Chem, 2013).
# How the values were obtained:
# Cannabinoid receptor 1 [1] = target: T1, Cannabinoid receptor 1 (Homo sapiens, UniProt P21554); assay: Displacement of [3H]CP-55,940 from human recombinant CB1 receptor expressed in CHO cell membranes after 90 mins by scintillation counting analysis
# T1 sequence (P21554 whole entry): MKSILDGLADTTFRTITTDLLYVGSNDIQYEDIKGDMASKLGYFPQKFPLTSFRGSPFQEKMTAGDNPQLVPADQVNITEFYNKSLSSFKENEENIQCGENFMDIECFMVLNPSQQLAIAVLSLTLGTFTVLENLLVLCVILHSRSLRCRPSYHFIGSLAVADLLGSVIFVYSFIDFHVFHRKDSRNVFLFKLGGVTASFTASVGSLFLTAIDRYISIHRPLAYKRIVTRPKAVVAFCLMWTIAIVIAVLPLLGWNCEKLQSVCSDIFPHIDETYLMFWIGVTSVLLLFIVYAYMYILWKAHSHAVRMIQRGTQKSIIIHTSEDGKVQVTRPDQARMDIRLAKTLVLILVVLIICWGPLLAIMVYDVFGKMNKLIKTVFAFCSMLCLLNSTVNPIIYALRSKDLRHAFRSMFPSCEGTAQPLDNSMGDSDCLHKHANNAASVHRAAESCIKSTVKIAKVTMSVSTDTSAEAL
# Cannabinoid receptor 1 [2] = target: Cannabinoid receptor 1 (Rattus norvegicus, UniProt P20272); assay: Displacement of [3H]CP-55,940 from Sprague-Dawley rat brain CB1 receptor by scintillation counting analysis
# Cannabinoid receptor 1 (Rattus norvegicus, UniProt P20272), sequence (P20272 whole entry): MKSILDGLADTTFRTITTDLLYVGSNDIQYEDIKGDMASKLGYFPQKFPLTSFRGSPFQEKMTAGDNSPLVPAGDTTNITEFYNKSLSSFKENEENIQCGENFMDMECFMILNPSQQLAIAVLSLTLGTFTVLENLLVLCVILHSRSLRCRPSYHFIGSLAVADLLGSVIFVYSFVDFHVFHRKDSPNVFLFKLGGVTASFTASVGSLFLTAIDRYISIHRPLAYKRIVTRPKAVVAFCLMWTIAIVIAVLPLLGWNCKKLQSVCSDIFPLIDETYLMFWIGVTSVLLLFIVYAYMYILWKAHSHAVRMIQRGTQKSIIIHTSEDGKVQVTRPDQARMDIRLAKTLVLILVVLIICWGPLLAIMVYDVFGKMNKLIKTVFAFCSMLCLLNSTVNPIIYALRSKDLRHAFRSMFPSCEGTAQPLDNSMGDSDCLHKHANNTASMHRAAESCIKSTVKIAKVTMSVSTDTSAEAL
# How it was run: (§1)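 Male Sprague-Dawley rat brain membranes, prepared by spinning at 2000g and then 40000g, in 50 mM Tris-HCl with 1 mM EDTA, 3 mM MgCl2 and 0.5% fatty-acid-free BSA, pH 7.4. Incubated with 1.0 nM [3H]CP-55,940, 40 μg protein/100 μL and test compound at 1 nM–10 μM. Filtered on GF/C. Ki by Cheng–Prusoff, n = 4.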
# [3] = target: T2, Cannabinoid receptor 2 (Rattus norvegicus) (UniProt Q9QZN9); assay: Displacement of [3H]CP-55,940 from Sprague-Dawley rat spleen CB2 receptor at 1 to 10000 nM by scintillation counting analysis
# T2 sequence (whole entry): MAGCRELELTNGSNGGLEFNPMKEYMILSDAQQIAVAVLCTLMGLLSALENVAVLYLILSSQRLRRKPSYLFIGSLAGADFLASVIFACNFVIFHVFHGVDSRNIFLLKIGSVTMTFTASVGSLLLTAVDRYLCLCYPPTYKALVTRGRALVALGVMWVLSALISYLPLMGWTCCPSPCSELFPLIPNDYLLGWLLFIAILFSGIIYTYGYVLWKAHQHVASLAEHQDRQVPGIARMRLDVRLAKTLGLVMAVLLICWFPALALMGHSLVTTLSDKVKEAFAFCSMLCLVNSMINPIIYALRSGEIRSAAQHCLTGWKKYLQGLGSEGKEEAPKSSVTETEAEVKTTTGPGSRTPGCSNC
# How it was run: as §1, with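 “rat spleen” for “rat brain”, “with 0.5” for “with 1.0”, “[3H]CP-55,940, 80” for “[3H]CP-55,940, 40”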
# Cannabinoid receptor 2 [4] = target: T3, Cannabinoid receptor 2 (Homo sapiens, UniProt P34972); assay: Displacement of [3H]CP-55,940 from human recombinant CB2 receptor expressed in CHO cell membranes at 1 to 10000 nM after 60 mins by scintillation counting analysis
# T3 sequence (P34972 whole entry): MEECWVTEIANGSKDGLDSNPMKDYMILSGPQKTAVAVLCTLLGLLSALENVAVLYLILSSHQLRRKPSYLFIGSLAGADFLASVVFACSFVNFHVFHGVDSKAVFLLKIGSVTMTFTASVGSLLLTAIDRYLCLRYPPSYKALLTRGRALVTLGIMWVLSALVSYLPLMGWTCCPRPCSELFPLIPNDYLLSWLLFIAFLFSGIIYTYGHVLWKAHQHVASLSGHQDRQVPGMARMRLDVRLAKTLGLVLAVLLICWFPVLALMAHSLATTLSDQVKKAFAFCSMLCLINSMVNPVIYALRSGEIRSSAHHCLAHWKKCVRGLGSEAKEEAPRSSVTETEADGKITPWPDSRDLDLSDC
# How it was run: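 Membranes from CHO cells expressing hCB2, spun at 100000g, in 50 mM Tris-HCl with 0.5% BSA, 5 mM MgCl2 and 1 mM EDTA, pH 7.4. Incubated with 0.5 nM [3H]CP-55,940 and compound at 1 nM–10 μM for 60 min at 30 °C. Filtered on GF/C and counted. Ki by Cheng–Prusoff, n = 4.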
# Cannabinoid receptor 2 [5] = target: T4, Cannabinoid receptor 2 (Rattus norvegicus, UniProt Q9QZN9); assay: Displacement of [3H]CP-55,940 from Sprague-Dawley rat spleen CB2 receptor by scintillation counting analysis
# T4 sequence (Q9QZN9 whole entry): T2 sequence (whole entry)
# How it was run: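 Male Sprague-Dawley rat spleen membranes, prepared by spinning at 2000g and then 40000g, in 50 mM Tris-HCl with 1 mM EDTA, 3 mM MgCl2 and 0.5% fatty-acid-free BSA, pH 7.4. Filtered on GF/C.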
# Cannabinoid receptor 1 [6] = target: T1, Cannabinoid receptor 1; assay: Displacement of [3H]CP-55,940 from human recombinant CB1 receptor expressed in CHO cell membranes at 1 to 10000 nM after 90 mins by scintillation counting analysis
# How it was run: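 Membranes from CHO cells expressing hCB1, spun at 100000g, in 50 mM Tris-HCl with 0.5% BSA, 5 mM MgCl2 and 2.5 mM EDTA, pH 7.4. Incubated with 0.5 nM [3H]CP-55,940 and compound at 1 nM–10 μM for 90 min at 30 °C. Filtered on GF/C and counted. Ki by Cheng–Prusoff, n = 4.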
# Cannabinoid receptor 2 [7] = target: T3, Cannabinoid receptor 2; assay: Displacement of [3H]CP-55,940 from human recombinant CB2 receptor expressed in CHO cell membranes after 60 mins by scintillation counting analysis
# [8] = target: Cannabinoid receptor 1 (Rattus norvegicus) (UniProt P20272); assay: Displacement of [3H]CP-55,940 from Sprague-Dawley rat brain CB1 receptor at 1 to 10000 nM by scintillation counting analysis; how it was run: as §1
# Cannabinoid receptor 1 (Rattus norvegicus), sequence (P20272 whole entry): as the sequence (P20272 whole entry) above
# Homo sapiens = species on record: Homo sapiens; assay: Selectivity ratio of Ki for CB1 receptor (unknown origin) to Ki for CB2 receptor (unknown origin)
# Cannabinoid receptor 2 [9] = target: T3, Cannabinoid receptor 2; assay: Agonist activity at human CB2 receptor expressed in CHO cells assessed as forskolin-stimulated [3H]cyclic-AMP accumulation by scintillation counting analysis relative to WIN 55,212-2; format: functional, cell-based
# How it was run: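 CHO cells stably expressing human CB2, 1 × 10^6 cells/assay, in buffered saline (10 mM MgCl2, 5 mM glucose, 5 mM HEPES, pH 7.4, 37 °C) with 0.5 mM Ro 20-1724. Preincubated 10 min at 37 °C, then tested with 1 μM forskolin. Stopped with cold 6% TCA and ether-extracted. cAMP read by [3H]cAMP competition binding to beef adrenal binding protein with charcoal separation.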
# Cannabinoid receptor 2 [10] = target: T3, Cannabinoid receptor 2; assay: Agonist activity at human CB2 receptor expressed in CHO cells assessed as forskolin-stimulated [3H]cyclic-AMP accumulation by scintillation counting analysis; format: functional, cell-based
SMILES,Ki (Cannabinoid receptor 1 [1]) [µM],Ki (Cannabinoid receptor 1 [2]) [µM],inhibition [3] [%],inhibition (Cannabinoid receptor 2 [4]) [%],Ki (Cannabinoid receptor 2 [5]) [µM],inhibition (Cannabinoid receptor 1 [6]) [%],Ki (Cannabinoid receptor 2 [7]) [µM],inhibition [8] [%],Ratio Ki (Homo sapiens),Emax (Cannabinoid receptor 2 [9]) [%],EC50 (Cannabinoid receptor 2 [10]) [µM]
CCCCCn1cc(C(=O)NC2CCCCCC2)c(=O)c2c(-c3ccccc3)nn(C)c21,> 10,> 10,1,1,> 10,1,> 10,1,,,
Cc1nn(C)c2c1c(=O)c(C(=O)NC1CCCCC1)cn2CCCCC#N,> 10,> 10,5,11,> 10,28,> 10,25,,,
CCCCCn1cc(C(=O)Nc2ccc(F)cc2)c(=O)c2c(C)nn(C)c21,> 10,> 10,27,37,> 10,44,> 10,48,,,
Cc1ccc(Cn2cc(C(=O)NC3CCCCC3)c(=O)c3c(C)nn(C)c32)cc1,> 10,> 10,29,33,> 10,35,> 10,38,,,
CCOCCn1cc(C(=O)NC2CCCCC2)c(=O)c2c(C)nn(C)c21,> 10,> 10,1,1,> 10,14,> 10,10,,,
CCCCCCC(C)(C)c1cc(OC)c([C@@H]2C=C(CO)[C@H]3C[C@@H]2C3(C)C)c(OC)c1,,,,,,,,,400,,
CCCCCn1cc(C(=O)NC2CCCCC2)c(=O)c2c(-c3ccccc3)nn(C)c21,> 10,> 10,1,1,> 10,23,> 10,18,,,
CCCCCn1cc(C(=O)Nc2ccc(OC)cc2)c(=O)c2c(C)nn(C)c21,> 10,> 10,24,33,> 10,38,> 10,46,,,
C=CCn1cc(C(=O)NC2CCCCC2)c(=O)c2c(C)nn(C)c21,> 10,> 10,46,42,> 10,34,> 10,27,,58,0.587
Cc1nn(C)c2c1c(=O)c(C(=O)NC1CCCCC1)cn2CCN1CCOCC1,> 10,> 10,32,36,> 10,16,> 10,13,,,
